Reference: article PMC3351161 (Nucleic Acids Research, 2012)
Each block holds one molecule with its values, some of them ahead of it.

Key:
Mdc1–FHA domain = experiment: Detection of proposed partners in Mdc1–FHA pull-down / co-immunoprecipitation; format: binding, human; settings: for detection in fraction pulled down by Mdc1–FHA domain: mass spectrometry; for detection by western blot in Mdc1–FHA pull-down / co-IP: U2OS, 10 Gy IR or untreated
[1] = tested on: Strep-tagged Mdc1–FHA domain (amino acids 1–154); experiment: SILAC pull-down of Mdc1–FHA interaction partners, −IR versus +IR; format: binding, human; settings: 10 Gy IR
Method in brief: (§1)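 U2OS cells stably carry a doxycycline-inducible, C-terminally Strep-tagged FHA domain (aa 1–154) or empty plasmid. They are SILAC-labelled (Lys0/Arg0, Lys4/Arg6, Lys8/Arg10) in dialyzed FBS, induced 16 h, then given 10 Gy IR for 30 min. Lysis in pH 7.5 Tris/NP-40 buffer with phosphatase and protease inhibitors, Strep-Tactin capture, pooled eluates on 4–20% SDS-PAGE, in-gel trypsin digestion. Analysis by nano-LC Orbitrap Velos MS and MaxQuant (FDR <1%). Read-out is normalized log2 SILAC ratios; 1:1:1 ratios count as background binders.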

[2] = tested on: Mdc1–FHA WT and T4A mutant domains; experiment: SILAC pull-down, wild-type versus T4A Mdc1–FHA domain after IR; format: binding, human; settings: IR-treated cells
Method in brief: as §1

[3] = tested on: Mdc1 Thr-4 / Thr-98 phosphorylation; experiment: MS quantitation of Mdc1–FHA phosphorylation site occupancy; format: cell-based, human
Myc-tagged Mdc1 (1–800) = experiment: Co-immunoprecipitation of Flag- and Myc-tagged Mdc1; format: cell-based, human; settings: transiently transfected 293T cells, anti-Flag IP, anti-Myc immunoblot
Method in brief: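 Human Mdc1 residues 1–800, C-terminally tagged with HA/FLAG or Myc, in a pcDNA3.1(+) vector. HEK 293T cells grown in D-MEM with 10% FCS and streptomycin/penicillin (100 U/ml). Transfected with FuGene 6 or calcium phosphate. Immunoprecipitation on anti-FLAG M2 affinity gel; Myc-tagged partner detected by immunoblot with rabbit polyclonal c-Myc antibody.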

[4] = tested on: immunoprecipitated human ATM; experiment: In vitro ATM kinase assay of recombinant Mdc1 fragments; format: biochemical; settings: 0.5 mM ATP, γ-[32P]ATP, 30 min at 30°C, autoradiography

Molecule: Chk2: DNA damage kinase
detection in fraction pulled down by Mdc1–FHA domain (Mdc1–FHA domain): could not detect peptides | detection by western blot in Mdc1–FHA pull-down / co-IP (Mdc1–FHA domain): unable to detect

Molecule: DDB1- and Cul4-associated factor 1 [DCAF1]
decrease of interaction with the MDC1–FHA domain in the presence of DNA damage [1]: > 2.5 fold

Molecule: MDC1: endogenous Mdc1 as interaction partner of its own FHA domain
interaction with wild-type compared to T4A FHA domain (in words) [2]: interacts with the wild-type fragment

Molecule: ATM: ataxia telangiectasia-mutated kinase
detection in fraction pulled down by Mdc1–FHA domain (Mdc1–FHA domain): could not detect peptides | detection by western blot in Mdc1–FHA pull-down / co-IP (Mdc1–FHA domain): unable to detect

Molecule: DNA damage binding protein 1 [DDB1]
decrease of interaction with the MDC1–FHA domain in the presence of DNA damage [1]: > 2.5 fold

occupancy rate of phosphorylated Thr-4, after irradiation ([3]; SILAC and extracted ion chromatogram quantitation, after irradiation): 61.5% | occupancy rate of phosphorylated Thr-4, before irradiation ([3]; SILAC and extracted ion chromatogram quantitation, not irradiated): 18.6%
B1: Mdc1-FHA domain: C-terminally Strep-tagged Mdc1-FHA domain (amino acids 1–154) (protein)
chain: NVEPVGRLHIFSGAHGPEKDFPLHLGKNVVGRMPDCSVALPFPSISKQHAEIEILAWDKAPILRDCGSLNGTQILRPPKVLSPGVSHRLRDQELILFADLLCQYHRLDVSLP
modifications: left off: GST, end not stated, cleaved
Thr-98 phosphorylation ([3]; MS of tryptic peptide): no phosphorylated form was evident

B2: Mdc1 (1–800) R58A: FHA domain R58A mutant of Mdc1 (1–800) (protein, UniProt Q14676 1-800, looked up, variant R58A)
chain: MEDTQAIDWDVEEEEETEQSSESLRCNVEPVGRLHIFSGAHGPEKDFPLHLGKNVVGAMPDCSVALPFPSISKQHAEIEILAWDKAPILRDCGSLNGTQILRPPKVLSPGVSHRLRDQELILFADLLCQYHRLDVSLPFVSRGPLTVEETPRVQGETQPQRLLLAEDSEEEVDFLSERRMVKKSRTTSSSVIVPESDEEGHSPVLGGLGPPFAFNLNSDTDVEEGQQPATEEASSAARRGATVEAKQSEAEVVTEIQLEKDQPLVKERDNDTKVKRGAGNGVVPAGVILERSQPPGEDSDTDVDDDSRPPGRPAEVHLERAQPFGFIDSDTDAEEERIPATPVVIPMKKRKIFHGVGTRGPGAPGLAHLQESQAGSDTDVEEGKAPQAVPLEKSQASMVINSDTDDEEEVSAALTLAHLKESQPAIWNRDAEEDMPQRVVLLQRSQTTTERDSDTDVEEEELPVENREAVLKDHTKIRALVRAHSEKDQPPFGDSDDSVEADKSSPGIHLERSQASTTVDINTQVEKEVPPGSAIIHIKKHQVSVEGTNQTDVKAVGGPAKLLVVSLEEAWPLHGDCETDAEEGTSLTASVVADVRKSQLPAEGDAGAEWAAAVLKQERAHEVGAQGGPPVAQVEQDLPISRENLTDLVVDTDTLGESTQPQREGAQVPTGREREQHVGGTKDSEDNYGDSEDLDLQATQCFLENQGLEAVQSMEDEPTQAFMLTPPQELGPSHCSFQTTGTLDEPWEVLATQPFCLRESEDSETQPFDTHLEAYGPCLSPPRAIPGDQHPESPVHTEPM
interaction of Flag-tagged with Myc-tagged Mdc1 (1–800) (Myc-tagged Mdc1 (1–800)): significant reduction of the interaction

B3: Mdc1 (1–800) T4A: T4A mutant of Mdc1 (1–800) (protein, UniProt Q14676 1-800, looked up, variant T4A)
chain: MEDAQAIDWDVEEEEETEQSSESLRCNVEPVGRLHIFSGAHGPEKDFPLHLGKNVVGRMPDCSVALPFPSISKQHAEIEILAWDKAPILRDCGSLNGTQILRPPKVLSPGVSHRLRDQELILFADLLCQYHRLDVSLPFVSRGPLTVEETPRVQGETQPQRLLLAEDSEEEVDFLSERRMVKKSRTTSSSVIVPESDEEGHSPVLGGLGPPFAFNLNSDTDVEEGQQPATEEASSAARRGATVEAKQSEAEVVTEIQLEKDQPLVKERDNDTKVKRGAGNGVVPAGVILERSQPPGEDSDTDVDDDSRPPGRPAEVHLERAQPFGFIDSDTDAEEERIPATPVVIPMKKRKIFHGVGTRGPGAPGLAHLQESQAGSDTDVEEGKAPQAVPLEKSQASMVINSDTDDEEEVSAALTLAHLKESQPAIWNRDAEEDMPQRVVLLQRSQTTTERDSDTDVEEEELPVENREAVLKDHTKIRALVRAHSEKDQPPFGDSDDSVEADKSSPGIHLERSQASTTVDINTQVEKEVPPGSAIIHIKKHQVSVEGTNQTDVKAVGGPAKLLVVSLEEAWPLHGDCETDAEEGTSLTASVVADVRKSQLPAEGDAGAEWAAAVLKQERAHEVGAQGGPPVAQVEQDLPISRENLTDLVVDTDTLGESTQPQREGAQVPTGREREQHVGGTKDSEDNYGDSEDLDLQATQCFLENQGLEAVQSMEDEPTQAFMLTPPQELGPSHCSFQTTGTLDEPWEVLATQPFCLRESEDSETQPFDTHLEAYGPCLSPPRAIPGDQHPESPVHTEPM
interaction of Flag-tagged with Myc-tagged Mdc1 (1–800) (Myc-tagged Mdc1 (1–800)): significant reduction of the interaction

B4: Mdc1 (1–800) concomitant mutation of both the FHA domain and Thr-4: T4A/R58A mutant of Mdc1 (1–800) (protein, UniProt Q14676 1-800, looked up, variant T4A R58A)
chain: MEDAQAIDWDVEEEEETEQSSESLRCNVEPVGRLHIFSGAHGPEKDFPLHLGKNVVGAMPDCSVALPFPSISKQHAEIEILAWDKAPILRDCGSLNGTQILRPPKVLSPGVSHRLRDQELILFADLLCQYHRLDVSLPFVSRGPLTVEETPRVQGETQPQRLLLAEDSEEEVDFLSERRMVKKSRTTSSSVIVPESDEEGHSPVLGGLGPPFAFNLNSDTDVEEGQQPATEEASSAARRGATVEAKQSEAEVVTEIQLEKDQPLVKERDNDTKVKRGAGNGVVPAGVILERSQPPGEDSDTDVDDDSRPPGRPAEVHLERAQPFGFIDSDTDAEEERIPATPVVIPMKKRKIFHGVGTRGPGAPGLAHLQESQAGSDTDVEEGKAPQAVPLEKSQASMVINSDTDDEEEVSAALTLAHLKESQPAIWNRDAEEDMPQRVVLLQRSQTTTERDSDTDVEEEELPVENREAVLKDHTKIRALVRAHSEKDQPPFGDSDDSVEADKSSPGIHLERSQASTTVDINTQVEKEVPPGSAIIHIKKHQVSVEGTNQTDVKAVGGPAKLLVVSLEEAWPLHGDCETDAEEGTSLTASVVADVRKSQLPAEGDAGAEWAAAVLKQERAHEVGAQGGPPVAQVEQDLPISRENLTDLVVDTDTLGESTQPQREGAQVPTGREREQHVGGTKDSEDNYGDSEDLDLQATQCFLENQGLEAVQSMEDEPTQAFMLTPPQELGPSHCSFQTTGTLDEPWEVLATQPFCLRESEDSETQPFDTHLEAYGPCLSPPRAIPGDQHPESPVHTEPM
interaction of Flag-tagged with Myc-tagged Mdc1 (1–800) (Myc-tagged Mdc1 (1–800)): complete loss of binding

B5: M-4: GST-fusion Mdc1 fragment M-4 (amino acids 531–770) (protein, UniProt Q14676 531-770, looked up, fragment)
chain: PGSAIIHIKKHQVSVEGTNQTDVKAVGGPAKLLVVSLEEAWPLHGDCETDAEEGTSLTASVVADVRKSQLPAEGDAGAEWAAAVLKQERAHEVGAQGGPPVAQVEQDLPISRENLTDLVVDTDTLGESTQPQREGAQVPTGREREQHVGGTKDSEDNYGDSEDLDLQATQCFLENQGLEAVQSMEDEPTQAFMLTPPQELGPSHCSFQTTGTLDEPWEVLATQPFCLRESEDSETQPFDT
modifications: GST fusion
phosphorylation by ATM in vitro [4]: ATM only phosphorylated fragment M-1 (amino acids 1–124) and fragment M-4 (amino acids 531–770)

B6: M-1: GST-fusion Mdc1 fragment M-1 (amino acids 1–124) (protein, UniProt Q14676 1-124, looked up, fragment)
chain: MEDTQAIDWDVEEEEETEQSSESLRCNVEPVGRLHIFSGAHGPEKDFPLHLGKNVVGRMPDCSVALPFPSISKQHAEIEILAWDKAPILRDCGSLNGTQILRPPKVLSPGVSHRLRDQELILFA
modifications: GST fusion
phosphorylation by ATM in vitro [4]: ATM only phosphorylated fragment M-1 (amino acids 1–124) and fragment M-4 (amino acids 531–770)

B7: M-1 T4A: M-1 point mutation altering Thr-4 to Ala (protein, UniProt Q14676 1-124, looked up, variant T4A)
chain: MEDAQAIDWDVEEEEETEQSSESLRCNVEPVGRLHIFSGAHGPEKDFPLHLGKNVVGRMPDCSVALPFPSISKQHAEIEILAWDKAPILRDCGSLNGTQILRPPKVLSPGVSHRLRDQELILFA
modifications: GST fusion
phosphorylation by ATM in vitro [4]: could no longer be phosphorylated by ATM in vitro

B8: Rad51: repair protein (protein)
chain: MAMQMQLEANADTSVEEESFGPQPISRLEQCGINANDVKKLEEAGFHTVEAVAYAPKKELINIKGISEAKADKILAEAAKLVPMGFTTATEFHQRRSEIIQITTGSKELDKLLQGGIETGSITEMFGEFRTGKTQICHTLAVTCQLPIDRGGGEGKAMYIDTEGTFRPERLLAVAERYGLSGSDVLDNVAYARAFNTDHQTQLLYQASAMMVESRYALLIVDSATALYRTDYSGRGELSARQMHLARFLRMLLRLADEFGVAVVITNQVVAQVDGAAMFAADPKKPIGGNIIAHASTTRLYLRKGRGETRICKIYDSPCLPEAEAMFAINADGVGDAKD
detection in fraction pulled down by Mdc1–FHA domain (Mdc1–FHA domain): could not detect peptides
